Results as given in ChEMBL document CHEMBL1123812, “Pyrroloisoquinoline antidepressants. 2. In-depth exploration of structure-activity relationships” (J Med Chem, 1987).
pKi: −log10 of the molar value. Activity calls are given as the source filed them.

Tests used:
[1] = biological target: Sodium-dependent dopamine transporter (Rattus norvegicus) (UniProt P23977); test: Inhibition of tritiated dopamine (DA) uptake at 0.1 uM concentration; type: functional
Method in brief: (§1)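 Male Wistar rat brain synaptosomes (P2 fraction): hypothalamus for NE, striatum for DA, cerebral cortex for 5-HT. Buffer is Tris- or HEPES-buffered salt medium with glucose, ascorbate and nialamide, pH 7.4 at 37 °C. Preincubated 10 min at 37 °C with compound. Uptake started with [3H]NE 100–300 nM, [3H]DA 50–300 nM or [3H]5-HT 100–200 nM, incubated 3 min (DA) or 6–10 min (NE, 5-HT). Blanks held on ice. Filtered, counted by scintillation.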

[2] = biological target: Sodium-dependent serotonin transporter (Rattus norvegicus) (UniProt P31652); test: Inhibition of tritiated serotonin(5-HT) uptake at 0.1 uM concentration; type: functional; method in brief: as §1
Rattus norvegicus = organism: Rattus norvegicus; test: Ability to inhibit the uptake of tritiated norepinephrine (NE) at 0.1 uM concentration; type: functional; method in brief: as §1
[3] = biological target: D(2) dopamine receptor (Rattus norvegicus) (UniProt P61169); test: Binding affinity towards dopamine receptor D2 at 1.0 uM concentration
Method in brief: (§2)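 Rat brain crude synaptic membranes in 20 mM NaHEPES pH 7.5. Ligands: α1 cortex […] 0.4 nM, nonspecific with (-)-NE 100 μM, 30 min at 25 °C. […] D2 striatum [3H]spiperone 0.05 nM with (+)-butaclamol 1 μM, 45 min at 37 °C. S1 cortex [3H]5-HT 1 nM plus glutathione and MgCl2, with 5-HT 10 μM, 20 min at 37 °C. […] Samples filtered on GF/B and counted.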

Mus musculus [4] = organism: Mus musculus; test: Gross behavioral effects ascertained in mice; W indicates weak stimulant or depressant activity of little significance.; type: functional, organism-based
Method in brief: (§3)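 Male Swiss Webster mice, 18–24 g, three per dose, given ip doses of 1, 3, 10, 30, 100 and 300 mg/kg. Observed for gross behavior and held for 4 days. Scored as weak (W), stimulant (S), depressant (D) or convulsant (C).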

Mus musculus [5] = organism: Mus musculus; test: Antagonism of tetrabenazine (TBZ)-induced depression measured in mice by motor activity; type: functional; conditions: Mus musculus; read-out: ED50
Method in brief: (§4)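 Nonfasted male Swiss Webster mice, 18–24 g, ten per dose level and in saline controls. Test compound given ip 30 min before tetrabenazine 32 mg/kg ip; dose expressed as free base. Motor activity and ptosis scored. Control response ≤90% corrected by Abbott's formula.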

[6] = biological target: Muscarinic acetylcholine receptor (Rattus norvegicus) (UniProt P08482+P08483+P08485+P08911+P10980); test: Binding affinity towards Muscarinic acetylcholine receptor at 1.0 uM concentration; type: protein assay
Mus musculus [7] = organism: Mus musculus; test: Antagonism of tetrabenazine (TBZ)-induced depression in mice measured for ptosis; type: functional; conditions: Mus musculus; read-out: ED50; method in brief: as §4
[8] = biological target: Norepinephrine transporter (Rattus norvegicus, UniProt Q9WTR4); test: Inhibition of uptake of tritiated norepinephrine (NE) in rat synaptosomes; type: subcellular, Brain
[9] = biological target: Adrenergic receptor alpha-1 (Rattus norvegicus) (UniProt P15823+P23944+P43140); test: Binding affinity towards alpha-1 adrenergic receptor at 1.0 uM concentration; type: protein assay; method in brief: as §2
[10] = biological target: Sodium-dependent dopamine transporter (Rattus norvegicus, UniProt P23977); test: Inhibition of the uptake of tritiated dopamine (DA) in rat synaptosomes; type: subcellular, Brain
[11] = biological target: Adrenergic receptor alpha-2 (Rattus norvegicus) (UniProt P22086+P19328+P22909); test: Binding affinity towards alpha-2 adrenergic receptor at 1.0 uM concentration; type: protein assay
[12] = biological target: Sodium-dependent serotonin transporter (Rattus norvegicus) (UniProt P31652); test: Ability to inhibit the uptake of [3H]- serotonin(5-HT) 0.1 uM concentration at rat brain synaptosomes; type: functional, subcellular; method in brief: as §1
[13] = biological target: Sodium-dependent dopamine transporter (Rattus norvegicus) (UniProt P23977); test: Ability to inhibit the uptake of [3H]dopamine (DA) 0.1 uM concentration at rat brain synaptosomes; type: functional, subcellular; method in brief: as §1
Mus musculus [14] = test: Ability to antagonise intraperitoneal dose; inactive (<10% antagonism) at 30 mgjkg is represented as I-30.; type: functional, organism-based; method in brief: as §4
Mus musculus [15] = test: Ability to antagonise intraperitoneal dose; inactive (<10% antagonism) at 30 mg/kg is represented as I-30.; type: functional, organism-based; design: dose 30 mg/kg; method in brief: as §4
[16] = biological target: Norepinephrine transporter (Rattus norvegicus) (UniProt Q9WTR4); test: Ability to inhibit the uptake of [3H]norepinephrine (NE) 0.1 uM concentration at rat brain synaptosomes; type: functional, subcellular; method in brief: as §1
Mus musculus [17] = organism: Mus musculus; test: Gross behavioral effects ascertained in mice; S indicates significant stimulant properties.; type: functional, organism-based; method in brief: as §3
[18] = biological target: Serotonin 1 (5-HT1) receptor (Rattus norvegicus) (UniProt P28564+P30940+P19327+P28565); test: Binding affinity towards serotonin S1 receptor at 1.0 uM; type: protein assay; method in brief: as §2
[19] = biological target: Serotonin 2 (5-HT2) receptor (Rattus norvegicus, UniProt P30994+P08909+P14842); test: Binding affinity towards 5-hydroxytryptamine 2 receptor; type: protein assay

Sequence of Sodium-dependent serotonin transporter (Rattus norvegicus) (P31652 whole entry): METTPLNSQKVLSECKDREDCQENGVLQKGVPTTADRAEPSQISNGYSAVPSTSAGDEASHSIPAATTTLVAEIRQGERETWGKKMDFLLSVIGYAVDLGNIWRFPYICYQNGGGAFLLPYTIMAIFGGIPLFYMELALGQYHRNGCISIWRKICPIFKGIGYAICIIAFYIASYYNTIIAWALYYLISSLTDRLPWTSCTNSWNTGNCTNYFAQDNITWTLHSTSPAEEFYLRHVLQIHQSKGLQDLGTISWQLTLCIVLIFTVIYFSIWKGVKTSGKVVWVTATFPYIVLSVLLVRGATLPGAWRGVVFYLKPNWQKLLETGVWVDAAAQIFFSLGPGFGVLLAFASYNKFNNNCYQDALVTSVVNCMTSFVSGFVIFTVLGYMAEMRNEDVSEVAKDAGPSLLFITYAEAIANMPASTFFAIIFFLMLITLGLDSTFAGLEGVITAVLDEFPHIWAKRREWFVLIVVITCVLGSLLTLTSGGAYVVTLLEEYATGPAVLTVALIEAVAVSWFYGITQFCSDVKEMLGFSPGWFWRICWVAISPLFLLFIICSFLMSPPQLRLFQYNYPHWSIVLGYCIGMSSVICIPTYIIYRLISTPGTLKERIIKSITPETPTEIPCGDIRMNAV
Sequence of Norepinephrine transporter (Rattus norvegicus) (Q9WTR4 as listed by the source): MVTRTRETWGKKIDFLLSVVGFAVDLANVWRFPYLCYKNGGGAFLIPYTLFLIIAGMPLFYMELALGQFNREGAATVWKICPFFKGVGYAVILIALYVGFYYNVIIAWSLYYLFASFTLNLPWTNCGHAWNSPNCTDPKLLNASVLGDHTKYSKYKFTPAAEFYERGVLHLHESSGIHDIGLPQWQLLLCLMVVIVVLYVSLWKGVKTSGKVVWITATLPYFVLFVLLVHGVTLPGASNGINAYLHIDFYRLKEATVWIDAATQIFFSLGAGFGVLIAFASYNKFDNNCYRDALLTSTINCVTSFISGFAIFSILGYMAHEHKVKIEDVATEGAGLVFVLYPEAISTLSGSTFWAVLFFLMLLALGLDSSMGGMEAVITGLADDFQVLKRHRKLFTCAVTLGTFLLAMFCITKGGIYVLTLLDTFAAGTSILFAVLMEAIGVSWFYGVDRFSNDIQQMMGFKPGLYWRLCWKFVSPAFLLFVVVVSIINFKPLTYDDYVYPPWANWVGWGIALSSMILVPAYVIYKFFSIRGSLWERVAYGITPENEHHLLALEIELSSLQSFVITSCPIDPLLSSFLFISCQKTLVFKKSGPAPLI
Sequence of Norepinephrine transporter (Q9WTR4 whole entry): as the sequence (Q9WTR4 as listed by the source) above
Sequence of D(2) dopamine receptor (Rattus norvegicus) (P61169 whole entry): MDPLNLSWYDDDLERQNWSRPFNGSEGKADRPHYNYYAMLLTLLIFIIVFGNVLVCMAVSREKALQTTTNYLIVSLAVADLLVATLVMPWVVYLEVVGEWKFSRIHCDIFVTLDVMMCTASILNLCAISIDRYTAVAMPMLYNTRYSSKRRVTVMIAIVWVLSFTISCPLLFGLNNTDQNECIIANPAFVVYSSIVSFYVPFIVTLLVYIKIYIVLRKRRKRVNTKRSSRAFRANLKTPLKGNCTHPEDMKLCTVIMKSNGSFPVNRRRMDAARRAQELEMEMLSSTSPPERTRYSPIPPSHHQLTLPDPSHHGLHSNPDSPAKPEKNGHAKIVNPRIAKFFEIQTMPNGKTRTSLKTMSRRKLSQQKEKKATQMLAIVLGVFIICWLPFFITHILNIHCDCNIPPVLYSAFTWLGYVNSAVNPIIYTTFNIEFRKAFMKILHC
Sequence of Sodium-dependent dopamine transporter (P23977 whole entry): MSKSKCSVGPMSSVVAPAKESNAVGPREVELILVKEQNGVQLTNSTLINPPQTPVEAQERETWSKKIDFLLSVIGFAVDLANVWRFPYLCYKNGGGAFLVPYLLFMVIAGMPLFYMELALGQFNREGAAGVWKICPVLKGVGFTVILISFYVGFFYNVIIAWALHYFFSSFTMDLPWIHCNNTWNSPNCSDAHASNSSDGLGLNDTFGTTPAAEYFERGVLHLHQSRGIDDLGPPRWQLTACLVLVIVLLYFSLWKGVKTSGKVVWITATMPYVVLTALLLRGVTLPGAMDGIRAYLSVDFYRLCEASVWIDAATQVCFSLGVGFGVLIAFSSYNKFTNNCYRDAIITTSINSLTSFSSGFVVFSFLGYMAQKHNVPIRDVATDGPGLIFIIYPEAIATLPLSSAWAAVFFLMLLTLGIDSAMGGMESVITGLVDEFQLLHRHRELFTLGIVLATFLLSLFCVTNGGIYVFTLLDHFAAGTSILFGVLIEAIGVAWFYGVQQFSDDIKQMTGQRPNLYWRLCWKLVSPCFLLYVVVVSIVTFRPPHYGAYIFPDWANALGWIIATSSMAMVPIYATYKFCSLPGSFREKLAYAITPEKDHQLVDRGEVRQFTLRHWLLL
Sequence of Sodium-dependent dopamine transporter (Rattus norvegicus) (P23977 whole entry): as above

SMILES | inhibition [1] [%] | inhibition [2] [%] | Inhibition (Rattus norvegicus) [%] | behavior (Mus musculus [4]) | ED50 (Mus musculus [5]) [mg/kg] | ED50 (Mus musculus [7]) [mg/kg] | other results
Clc1cccc2c1[C@H]1CCCN1C[C@H]2c1ccccc1 | 45 | 22 | 4 | – | – | – | –
Br.COc1ccc([C@@H]2CN3CCC[C@@H]3c3ccccc32)cc1OC | – | – | – | Partial stimulant | 2 | 0.13 | inhibition [3]: -1%; inhibition [6]: -1%; pKi [8]: 8.47; inhibition [9]: 58%; pKi [10]: 7.14; inhibition [11]: 15%
C[C@@H]1[C@@H](c2ccccc2)c2ccccc2[C@@H]2CCCN12 | – | – | – | Weak | – | – | inhibition [12]: 12%; inhibition [13]: 0%; ED50 (Mus musculus [14]): inactive; ED50 (Mus musculus [15]): inactive; inhibition [16]: 4%
COc1cc2c(cc1OC)[C@H]1CCCN1C[C@H]2c1ccccc1 | – | – | – | – | 15.1 | 3.8 | inhibition [3]: 6%; pKi [8]: 7.27; behavior (Mus musculus [17]): Stimulant; pKi [10]: 7.82
Br.CSc1ccc([C@@H]2CN3CCC[C@H]3c3ccccc32)cc1 | – | – | – | – | > 75 | 10.9 | inhibition [3]: 28%; inhibition [6]: 0%; inhibition [9]: 43%
O=C(CCCN1CCC(O)(c2ccc(Cl)cc2)CC1)c1ccc(F)cc1 | – | – | – | – | – | – | inhibition [18]: 58%
CNCCC(Oc1ccc(C(F)(F)F)cc1)c1ccccc1 (stereo not drawn) | – | – | – | – | – | – | inhibition [3]: 12%; inhibition [18]: 13%
CSc1ccc([C@@H]2CN3CCC[C@@H]3c3ccccc32)cc1 (stereo in doubt; (+)-48b) | – | – | – | – | – | – | inhibition [18]: 31%
c1ccc([C@@H]2CN3CCC[C@@H]3c3ccccc32)cc1 | – | – | – | Partial stimulant | – | – | inhibition [12]: 16%; inhibition [13]: 6%; ED50 (Mus musculus [14]): inactive; ED50 (Mus musculus [15]): inactive; inhibition [16]: 4%
Clc1ccc([C@@H]2CN3CCC[C@@H]3c3cc(Cl)ccc32)cc1 | – | – | – | Partial stimulant | 37.4 | ~4 | inhibition [3]: 55%; pKi [8]: 8.49; inhibition [9]: 20%; pKi [10]: 8.49; inhibition [11]: 10%; inhibition [18]: 11%
Br.Oc1ccc([C@@H]2CN3CCC[C@H]3c3ccccc32)cc1 | 26 | – | 78 | Partial stimulant | – | 2 | inhibition [3]: 59%; ED50 (Mus musculus [15]): inactive
Br.Clc1cccc([C@@H]2CN3CCC[C@@H]3c3ccccc32)c1 | – | – | – | – | ~0.1 | < 1 | pKi [8]: 9.35; behavior (Mus musculus [17]): Stimulant; Ki [19]: 49 nM; pKi [10]: 8.60
Br.Fc1c(F)c(F)c([C@@H]2CN3CCC[C@H]3c3ccccc32)c(F)c1F | 0 | 4 | 12 | – | – | – | –
Clc1cccc([C@@H]2CN3CCC[C@H]3c3ccccc32)c1 | 67 | 11 | – | – | – | – | pKi [8]: 7.00
Br.c1ccc([C@H]2CN3CCC[C@H]3c3[nH]c4ccccc4c32)cc1 | – | – | – | – | 1.07 | 0.3 | pKi [8]: 8.64; behavior (Mus musculus [17]): Significant stimulant; pKi [10]: 8.54
Fc1ccc([C@@H]2CN3CCC[C@H]3c3ccccc32)cc1 | 43 | 3 | 61 | Weak | > 60 | > 10 | –
Br.Fc1c(F)c(F)c([C@@H]2CN3CCC[C@@H]3c3ccccc32)c(F)c1F | 14 | 2 | 42 | – | – | – | –
c1ccc(C[C@H]2CN3CCC[C@H]3c3ccccc32)cc1 | – | – | – | – | – | – | inhibition [12]: 32%; inhibition [13]: 19%; ED50 (Mus musculus [14]): inactive; ED50 (Mus musculus [15]): inactive; inhibition [16]: 69%
c1ccc([C@@H]2CN3CCC[C@@H]3c3ccccc32)cc1 (stereo in doubt; (+)-7b) | – | – | – | – | – | – | inhibition [3]: 40%; behavior (Mus musculus [17]): Stimulant; inhibition [11]: 64%
COc1ccc([C@@H]2CN3CCC[C@H]3c3ccccc32)cc1OC | 11 | 27 | 9 | Weak | – | 29.4 | ED50 (Mus musculus [15]): inactive
Br.Oc1cccc([C@@H]2CN3CCC[C@@H]3c3ccccc32)c1 | – | – | – | – | > 10 | 0.11 | pKi [8]: 9.07; behavior (Mus musculus [17]): Significant stimulant; pKi [10]: 8.00
COc1cccc2c1[C@H](c1ccccc1)CN1CCC[C@@H]21 | 0 | 31 | 5 | Weak | 20.7 | 13.9 | –
COc1ccccc1[C@@H]1CN2CCC[C@H]2c2ccccc21 | -3 | -2 | 65 | – | – | – | –
Br.Clc1cccc2c1[C@H](c1ccccc1)CN1CCC[C@@H]21 | 6 | 0 | 3 | – | > 3 | > 3 | –
